# This is a sample that favours compounds with a hit; in the whole collection about 2.4% have one here.
# LANA-H2A inh: blocks KSHV LANA binding to histone H2A/H2B. inhibition, % (test concentration not listed). cell-free LANA-H2A/H2B peptide, fluorescence polarization. actives 0.6% (n = 320,000). AID 2629; in the data active = inhibition mostly above about 10%, no sharp cut-off; inactive = mostly below about 6.7%
# Runt-CBFb FRET: blocks binding of human RUNX1 Runt domain to CBFb; Q01196+Q13951; Cerulean-Runt/Venus-CBFb FRET ratio 530/480, 1 h; inhibition, % at 20 µM; actives 0.46% (n = 220,000); AID 1496;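 active = inhibition over about 50% at 20 µM in the single-dose screen, limit read from the data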;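 also: 0% = DMSO wells and 100% = excess unlabeled CBFb competitor control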
#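 Reagent – Venus-CBFb binding partner, 100 nM · Assay system – Cerulean-tagged RUNX1 Runt domain (FRET donor) fusion protein · Input – 100 nM per protein · Incubation – two 1 h room-temperature incubations shielded from light · Measured by – FRET fluorescence · Medium – Tris buffer pH 7.5 with salts and BSA · Benchmarks – unlabeled CBFb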
# EBV gp42 block: blocks Epstein-Barr virus glycoprotein 42 binding; Q1HVG2; AID 1085; actives 0.42% (n = 220,000); inhibition, % (tested at 21.74 µM); Fluorescence polarization binding assay, mP read-out; in the data active = inhibition above about 50%
# RanGTP-Imp inh: inhibitors of RanGTP-importin-beta interaction, primary screen, biochemical, FRET, CFP-Ran, YFP-importin-beta, homogeneous; cell-free CFP-Ran/YFP-importin-beta FRET ratio; inhibition, % (no concentration beside the values); actives 1.1% (n = 300,000); AID 2216;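 active = more than half of the replicate wells show a fall in the fluorescence ratio signal beyond about 16%, limit read from the data, passing the limit was not always enough; inconclusive = exactly half of the replicate wells pass the set limit; inactive = fewer than half of replicates pass the limit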;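 also: 0% = DMSO wells and 100% = Ran loaded with GDP instead of GTP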
# MEX-5 binding: C. elegans MEX-5 TCR-2 RNA binding activity | Q9XUB2 | MEX-5/FITC-TCR2 RNA binding, fluorescence polarization; active compounds read low | activity score (negative = inhibition of binding), % at 10 µM | actives 0.38% (n = 300,000);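 active = inhibition past about -25% in most replicates, and total fluorescence under double the plate's negative control median, limit read from the data; inconclusive = replicates evenly split on the limit, or fluorescence at least double controls; inactive = too little inhibition in most replicates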;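 also: 0% = DMSO and -100% = 5 µM competing unlabeled TCR2 RNA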
# Target sequence (Q9XUB2 whole entry, looked up): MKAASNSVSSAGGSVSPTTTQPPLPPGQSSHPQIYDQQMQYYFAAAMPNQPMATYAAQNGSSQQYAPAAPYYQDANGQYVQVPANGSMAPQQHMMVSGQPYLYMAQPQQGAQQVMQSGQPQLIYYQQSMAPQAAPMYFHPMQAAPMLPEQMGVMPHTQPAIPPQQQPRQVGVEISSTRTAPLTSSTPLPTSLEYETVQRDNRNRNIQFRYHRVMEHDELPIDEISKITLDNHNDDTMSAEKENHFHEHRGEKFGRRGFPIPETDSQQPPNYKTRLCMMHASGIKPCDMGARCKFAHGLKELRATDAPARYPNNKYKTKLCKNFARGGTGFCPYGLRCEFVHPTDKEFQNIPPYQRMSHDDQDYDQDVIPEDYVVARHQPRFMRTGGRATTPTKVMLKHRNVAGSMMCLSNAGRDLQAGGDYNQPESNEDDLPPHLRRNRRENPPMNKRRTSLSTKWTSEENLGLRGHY
# Runt-SMMHC FRET: Runt domain-CBFb-SMMHC interaction inhibition. actives 0.74% (n = 220,000). inhibition, % at 20 µM. Cerulean-Runt/Venus-CBFb-SMMHC FRET ratio 530/480, 1 h. Q01196+Q13951;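 active = mean inhibition across duplicate retests at 20 µM reaching about 50%, limit read from the data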;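 also: 0% = DMSO wells and 100% = wells with excess untagged CBFb-SMMHC; inhibitors lower the FRET ratio by blocking Runt binding to CBFb-SMMHC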
# * = called active by the depositor; i = inactive; ? = inconclusive; / = no result shown; + = active, no number.
SMILES,LANA-H2A inh,Runt-CBFb FRET,EBV gp42 block,RanGTP-Imp inh,MEX-5 binding,Runt-SMMHC FRET
O=c1c(C(c2ccccc2)c2c(O)sc3ccccc3c2=O)c(O)sc2ccccc12,11*,-3,7,19*,0,-9
COCCCn1c(=N)c(C(=O)NCC2CCCO2)cc2c(=O)n3ccccc3nc21 (configuration not stated),0,12,-6,172*,0,65*
Cc1ccc(S(=O)(=O)c2cc3c(=O)n4cc(C)ccc4nc3n(CC3CCCO3)c2=N)cc1 (configuration not stated),/,86*,/,/,/,90*
C=CCN=C1S/C(=C\c2ccc(N(C)C)cc2)C(=O)N1CC=C,16*,-18,-47,3,/,-32
COc1ccc(-n2c(SC)nc3sc4c(c3c2=O)CCN(C)C4)cc1,/,/,/,-28,-7,/
N#Cc1c2c(c(NCCN3CCOCC3)n3c1nc1ccccc13)CCCC2,4,50*,-11,45*,-4,111*
CCOC(=O)c1cc(C)[nH]c(=O)c1C#N,1,26,-4,8,-5,56*
COc1ccccc1CNC(=O)COC(=O)c1ccccc1-c1ccccc1,-2,/,/,4,0,/
O=C(Cn1cnc2c(cnn2-c2ccccc2)c1=O)Nc1cc(S(=O)(=O)N2CCOCC2)ccc1Cl,6,-1,-1,-1,0,1
CC(C)(C)C(=O)CN1C(=O)NC2(CCCc3ccccc32)C1=O (configuration not stated),-4,/,/,2,-2,/
CCN(C)c1ccc(/C=N\n2nnnc2N)cc1,5,21,-1,-1,0,54*
N#CC(C(=O)NC1CC1)c1nc2ccccc2nc1N1CCCC1 (configuration not stated),2,3,26,/,-8,17
O=C(O)C1Nc2c(O)cc(Cl)c([N+](=O)[O-])c2C2C=CCC12 (configuration not stated),9,19,87*,-9,-60*,40
Cc1ccc(-n2nnnc2SCC(=O)c2c(N)n(C3CC3)c(=O)[nH]c2=O)cc1,17*,/,/,/,/,/
CCOCCCNC(=S)NCCCNc1nc2c(C)cc(C)cc2cc1C#N,/,37,2,/,/,91*
CCOC(=O)c1cc(C)[nH]c1C,0,0,-12,0,1,2
COc1cccc(/C(O)=C2/C(=O)C(=O)N(CCN(C)C)C2c2ccccn2)c1 (configuration not stated),0,-1,-3,?,3,-2
CC(C)(C)NC(=O)CN(C(=O)c1snc(C(=O)NC2CCCCC2)c1N)c1ccccc1F,-5,/,/,4,2,/
O=c1cc(N2CCC3(CC2)OCCO3)[nH]c(=O)n1-c1ccc(Cl)cc1,-2,11,1,12,2,32
COc1ccc(NC(=S)NNC(=O)Cn2nc([N+](=O)[O-])cc2C)cc1,4,-2,0,-1,-2,5
COc1cccc(C(=O)NNc2nc(C)cc(C)n2)c1,6,-2,-11,3,?,5
Cc1ccccc1NC(=S)C1=C(O)c2sccc2N(C)S1(=O)=O,7,29,-12,89*,1,50*
CC(=O)Oc1ccccc1C(=O)Oc1ccccc1C(=O)O,1,/,/,/,/,/
CCc1ccc(N2CC(C(=O)NNC(=O)c3ccc(F)cc3)CC2=O)cc1 (configuration not stated),-1,/,/,2,2,/
COc1ccc(-c2c(NCCc3ccccc3)c(=O)c2=O)cc1,-3,/,/,0,2,/
SMILES,LANA-H2A inh,Runt-CBFb FRET,EBV gp42 block,RanGTP-Imp inh,MEX-5 binding,Runt-SMMHC FRET
CC1(C)CC(=O)C=C(NCC(O)c2ccccc2)C1 (configuration not stated),-2,/,/,1,1,/
O=C(Nc1cccc(Cl)c1)c1cc(N=Nc2ccc([N+](=O)[O-])cc2Cl)ccc1O,-2,-4,79*,-1,0,-14
CCOCC(=O)Nc1cc([N+](=O)[O-])ccc1OC,22*,0,-12,?,-1,3
CC(=O)N/C(=C\c1ccccc1)C(=O)OCC(=O)N(CC(C)C)c1c(N)n(Cc2ccccc2)c(=O)[nH]c1=O,-2,/,/,2,0,/
OCCN(CCO)CC(O)COCCC12CC3CC(CC(C3)C1)C2 (configuration not stated),2,0,-25,1,0,-1
COc1ccc(NC(=O)CN(C)C(=O)/C=C/c2ccc(S(=O)(=O)N3CCCCCC3)cc2)cc1,110*,/,/,/,0,/
COc1ccccc1-n1c(SCc2cc(=O)oc3cc(O)ccc23)nc2ccccc2c1=O,-7,34,-1,-2,4,70*
CC(C(=O)Nc1ccc(S(=O)(=O)N2CCCC2)cc1)N1CCN(C(=O)c2ccco2)CC1 (configuration not stated),-3,-2,-8,5,4,3
Cc1ccc2oc(=O)c3cc(C(=O)NCCN4CCN(C)CC4)sc3c2c1,-3,2,-22,27*,1,0
COc1cc(/C=C(\C#N)c2nc(-c3cc4ccccc4oc3=O)cs2)ccc1O,-2,-24,-66,-5,-6,-42
CNC(C)C#Cc1ccc2oc3cccc(OC)c3c(=O)c2c1 (configuration not stated),-3,/,/,-10,0,/
COc1cc(C(=O)Nc2ccc3nc(N4CCOCC4)sc3c2)cc(OC)c1OC,37*,/,/,/,/,/
COc1cc(OC)c(C(=O)OCC(=O)NCCc2ccccc2)cc1OC,5,0,-4,0,-2,-1
CC(=O)Nc1ccc(NC(=O)CN(C)S(=O)(=O)c2ccc3c(c2)CCC(=O)N3)cc1,-9,/,/,0,3,/
COc1ccccc1/C=N/n1c(N)c(C(=O)NC2CCCCC2)c2nc3ccccc3nc21,/,-1,-4,/,/,-4
CCOC(=O)c1cc2c(=O)n3ccccc3nc2n(CCOC)c1=NC(=O)c1c(-c2c(F)cccc2Cl)noc1C,4,68*,0,/,/,86*
O=c1cc(CN2CCc3ccccc32)c2ccc(O)cc2o1,0,15,2,43*,1,24
CC(=C/c1ccccc1)/C=N/NC(=O)c1cnccn1,-2,0,144*,1,-1,2
CC1CC(C)CN(S(=O)(=O)c2ccc3c(c2)CC(=O)N3)C1 (configuration not stated),1,/,/,/,/,/
COC(=O)c1cccc(/C=N/NC(N)=S)c1O,4,39,-9,42*,0,84*
C=CCn1c(O)c(CN2CCN(Cc3ccccc3)CC2)c(C)c(C#N)c1=O,11,-4,-12,1,-5,-11
